Source: ChEMBL document CHEMBL3352688, “Synthesis and anti-inflammatory and pro-resolving activities of 22-OH-PD1, a monohydroxylated metabolite of protectin D1” (2014)
Calls of active or inactive are those of the source. The calls are words filed in the database; no cut-off is given here.

How the values were obtained:
Homo sapiens [1] = species on record: Homo sapiens; test: Inhibition of LTB4-induced cell adhesion to fibronectin in human primary PMN at 0.1 to 10 nM pre-incubated for 10 mins followed by LTB4 stimulation by flow cytometry; format: functional; details: in the assay text read “flow chamber assay with microscopy” for “flow cytometry”
In short: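 Purified human PMN were pretreated 10 min at room temperature, then stimulated with 10 nM LTB4 for 10 min at room temperature. Cells at 1 × 10^6/mL were perfused over fibronectin-coated chambers at 0.5 mL/min for 5 min. Adherent cells were counted in six random fields by imaging. Three independent experiments; paired t test versus vehicle.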

Mus musculus [2] = test: Anti-inflammatory activity in FVB mouse with zymosan-induced sterile peritonitis assessed as reduction in PGF2alpha in peritoneal inflammatory exudates at 10 ng, ip dosed 10 mins before zymosan challenge by LC-MS/MS based targeted lipid mediator metabololipidomics; format: functional
In short: (§1)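 Male FVB mice, 6–8 weeks old, received 10 ng i.p. in saline with 0.1% EtOH as vehicle, then zymosan 1 mg/mouse i.p. 10 min later. Peritoneal lavage was taken at 4 h in PBS without Ca/Mg. Eicosanoids were measured by LC/MS-MS after solid-phase extraction, identified with at least six diagnostic ions and quantified against linear calibration curves. Mean ± SEM, n = 4 mice per group.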

Mus musculus [3] = test: Anti-inflammatory activity in FVB mouse with zymosan-induced sterile peritonitis assessed as reduction in PGD2 in peritoneal inflammatory exudates at 10 ng, ip dosed 10 mins before zymosan challenge by LC-MS/MS based targeted lipid mediator metabololipidomics; format: functional; in short: as §1
Mus musculus [4] = test: Anti-inflammatory activity in FVB mouse with zymosan-induced sterile peritonitis assessed as reduction in PMN infiltration in peritoneal inflammatory exudates at 10 ng, ip measured at 4 hrs dosed 10 mins before zymosan challenge by light microscopy and flow cytometry; format: functional
In short: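 Male FVB mice, 6–8 weeks old, were dosed i.p. with 10 ng in saline with 0.1% EtOH, then zymosan 1 mg/mouse i.p. 10 min later. Peritoneal lavage was collected at 4 h in PBS without Ca/Mg. Leukocytes were enumerated by light microscopy and flow cytometry. Mean ± SEM, n = 4 mice per treatment.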

[5] = Inhibition of IL8-induced chemotaxis of human primary PMN at 0.01 to 100 nM pre-incubated for 15 mins followed by IL8 stimulation by PrestoBlue fluorescence assay
[6] = Inhibition of LTB4-induced chemotaxis of human primary PMN at 0.01 to 100 nM pre-incubated for 15 mins followed by LTB4 stimulation by PrestoBlue fluorescence assay
Mus musculus [7] = test: Anti-inflammatory activity in FVB mouse with zymosan-induced sterile peritonitis assessed as reduction in TXB2 in peritoneal inflammatory exudates at 10 ng, ip dosed 10 mins before zymosan challenge by LC-MS/MS based targeted lipid mediator metabololipidomics; format: functional; in short: as §1
Homo sapiens [8] = species on record: Homo sapiens; test: Inhibition of IL8-induced chemotaxis of human primary PMN at 0.01 to 100 nM pre-incubated for 15 mins followed by IL8 stimulation by PrestoBlue fluorescence assay
Homo sapiens [9] = species on record: Homo sapiens; test: Inhibition of LTB4-induced chemotaxis of human primary PMN at 0.01 to 100 nM pre-incubated for 15 mins followed by LTB4 stimulation by PrestoBlue fluorescence assay

| Structure (SMILES) | inhibition (Homo sapiens [1]) | inhibition (INH) (Mus musculus [2]) [%] | inhibition (INH) (Mus musculus [3]) [%] | inhibition (INH) (Mus musculus [4]) [%] | inhibition (INH) [5] [%] | inhibition (INH) [6] [%] | inhibition (INH) (Mus musculus [7]) [%] | inhibition (Mus musculus [2]) | inhibition (Mus musculus [3]) | inhibition (Homo sapiens [8]) | inhibition (Homo sapiens [9]) | inhibition (Mus musculus [7]) |
| --- | --- | --- | --- | --- | --- | --- | --- | --- | --- | --- | --- | --- |
| O=C(O)CC/C=C\C/C=C\C[C@@H](O)/C=C/C=C/C=C\[C@@H](O)C/C=C\CCO | Active | 43 | 27 | 43 | 23 | 19 | 48 | – | – | – | – | – |
| CC/C=C\C[C@H](O)\C=C/C=C/C=C/[C@H](O)C/C=C\C/C=C\CCC(=O)O | Active | – | – | 54 | – | – | – | Active | Active | Active | Active | Active |
